# Active and inactive are the calls of the source. No cut-off for these calls is given here.
# Experiments:
# [1] = target: T1, Glycogen synthase kinase-3 beta (Homo sapiens, UniProt P49841); assay: Inhibition of human recombinant GSK3beta using GSM as substrate incubated for 30 mins by luminescence based assay
# Target sequence in this assay (P49841 whole entry): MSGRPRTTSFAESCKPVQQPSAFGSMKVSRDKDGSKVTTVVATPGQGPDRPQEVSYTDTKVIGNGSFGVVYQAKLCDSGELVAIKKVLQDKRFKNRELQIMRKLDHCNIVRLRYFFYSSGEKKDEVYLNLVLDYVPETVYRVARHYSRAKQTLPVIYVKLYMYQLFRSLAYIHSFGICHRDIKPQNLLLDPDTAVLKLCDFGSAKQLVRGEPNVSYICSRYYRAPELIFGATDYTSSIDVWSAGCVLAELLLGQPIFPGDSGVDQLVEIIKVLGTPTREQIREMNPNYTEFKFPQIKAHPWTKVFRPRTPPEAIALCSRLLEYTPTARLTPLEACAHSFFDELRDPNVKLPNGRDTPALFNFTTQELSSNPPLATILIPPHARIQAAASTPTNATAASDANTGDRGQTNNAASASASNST
# Histone deacetylase 1 = Histone deacetylase 1 (Homo sapiens, UniProt Q13547); assay: Inhibition of human recombinant his tagged HDAC1 expressed in baculovirus infected […] insect cells using tertbutyloxycarbonyl (Boc)-(Ac)-Lys-7-amino-4-methylcoumarin as substrate incubated for 1 hr by fluorescence based assay
# [2] = target: T2, Protein deacetylase HDAC6 (Homo sapiens, UniProt Q9UBN7); assay: Inhibition of human recombinant his tagged HDAC6 expressed in baculovirus infected […] insect cells using batcp as substrate incubated for 1 hr by fluorescence based assay
# T2 sequence (Q9UBN7 whole entry): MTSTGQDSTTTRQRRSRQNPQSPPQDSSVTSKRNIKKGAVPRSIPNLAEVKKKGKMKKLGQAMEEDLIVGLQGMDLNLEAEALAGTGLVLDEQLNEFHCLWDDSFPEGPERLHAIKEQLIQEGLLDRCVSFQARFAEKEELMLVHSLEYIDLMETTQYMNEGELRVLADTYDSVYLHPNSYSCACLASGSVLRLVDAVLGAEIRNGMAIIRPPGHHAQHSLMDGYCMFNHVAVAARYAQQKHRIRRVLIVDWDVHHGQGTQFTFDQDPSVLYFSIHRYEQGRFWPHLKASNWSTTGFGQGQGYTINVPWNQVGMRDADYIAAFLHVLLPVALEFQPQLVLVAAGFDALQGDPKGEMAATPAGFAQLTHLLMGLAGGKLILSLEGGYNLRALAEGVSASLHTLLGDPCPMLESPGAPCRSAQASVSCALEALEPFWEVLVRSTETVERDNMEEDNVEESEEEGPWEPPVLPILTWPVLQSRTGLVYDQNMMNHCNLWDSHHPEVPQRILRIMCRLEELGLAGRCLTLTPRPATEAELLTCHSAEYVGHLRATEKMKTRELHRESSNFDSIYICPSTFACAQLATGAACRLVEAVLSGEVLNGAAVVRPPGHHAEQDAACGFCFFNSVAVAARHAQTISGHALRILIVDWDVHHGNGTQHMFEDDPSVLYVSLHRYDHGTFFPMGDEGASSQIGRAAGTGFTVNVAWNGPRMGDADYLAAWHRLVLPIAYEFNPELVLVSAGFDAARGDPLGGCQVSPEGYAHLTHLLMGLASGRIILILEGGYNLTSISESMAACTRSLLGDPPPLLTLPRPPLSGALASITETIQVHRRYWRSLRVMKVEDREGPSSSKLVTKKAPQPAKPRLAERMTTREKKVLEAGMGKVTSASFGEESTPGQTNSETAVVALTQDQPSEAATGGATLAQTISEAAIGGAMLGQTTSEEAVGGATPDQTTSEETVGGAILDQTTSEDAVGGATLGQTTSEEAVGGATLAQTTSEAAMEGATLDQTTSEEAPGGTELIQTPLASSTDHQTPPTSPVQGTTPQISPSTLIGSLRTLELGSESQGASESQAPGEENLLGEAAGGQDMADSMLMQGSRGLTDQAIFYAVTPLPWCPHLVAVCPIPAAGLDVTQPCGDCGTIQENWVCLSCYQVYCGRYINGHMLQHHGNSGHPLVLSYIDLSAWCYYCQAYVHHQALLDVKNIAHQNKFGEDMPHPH
# [3] = target: T3, Protein deacetylase HDAC6 (Homo sapiens) (UniProt Q9UBN7); assay: Inhibition of HDAC6 in human SH-SY5Y cells assessed as increase in acetylation of alpha-tubulin incubated for 30 hrs by Western blot analysis; type: cell-based
# T3 sequence (whole entry): T2 sequence (Q9UBN7 whole entry)
# Method in brief: (§1)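 Human neuroblastoma SH-SY5Y cells treated 30 h at 0.1, 1.0 and 5.0 μM; cell lysates probed by Western blot for acetylated α-tubulin (HDAC6 cellular marker) and histone H3 acetylated at lysines 9/14 (H3K9K14ac).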
# [4] = target: T4, Histone deacetylase (Homo sapiens) (UniProt Q13547+O15379+Q9UBN7+Q92769+Q9UQL6+Q8WUI4+Q9BY41+Q96DB2+P56524+Q9UKV0+Q969S8); assay: Inhibition of HDAC in human SH-SY5Y cells assessed as increase in acetylation of histone 3 at lysines 9/14 at 0.1 to 5 uM incubated for 30 hrs by Western blot analysis; type: cell-based; method in brief: as §1
# [5] = target: T1, Glycogen synthase kinase-3 beta; assay: Inhibition of GSK3beta in human SH-SY5Y cells assessed as reduction in copper-induced tau hyperphosphorylation at 10 uM preincubated for 1 hr followed by copper addition and measured after 26 hrs by ELISA; type: cell-based; details: in the assay text read “16 hrs” for “26 hrs”
# Method in brief: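 Differentiated SH-SY5Y cells pretreated 1 h with test agent (LiCl 10 mM reference; compounds 10 μM), then copper 400 μM for 16 h; cells scraped, phospho-tau quantified by immunoenzymatic assay at 450 nm; mean ± SEM.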
# Target sequence in this assay (P49841 whole entry, looked up): as the sequence (P49841 whole entry) above
# SH-SY5Y [6] = assay: Cytotoxicity against human SH-SY5Y cells up to 100 uM incubated for 24 hrs by MTS assay; type: cell-based
# Method in brief: (§2)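 SH-SY5Y cells exposed to test compound for 24 h at 37 °C; viability read by MTS assay and expressed as % of untreated control.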
# SH-SY5Y [7] = assay: Neuroprotective activity against H2O2-induced cell death in human SH-SY5Y cells at 0.1 uM incubated for 24 hrs by MTS assay; type: functional, cell-based
# Method in brief: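 SH-SY5Y cells challenged 24 h with H2O2 (25 and 50 μM) in presence of compounds (0.1–10 μM), alone or as a two-compound combination; viability by MTS assay as % of control.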
# SH-SY5Y [8] = assay: Cytoprotective activity against human SH-SY5Y cells assessed as restoration of H2O2-induced p53 expression level at 10 uM incubated for 24 hrs; type: functional, cell-based
# Method in brief: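 SH-SY5Y cells exposed to H2O2 (50 μM) with or without test compound (10 μM); p53 protein levels then measured.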
# [9] = test system: Cerebellar granule neurone; assay: Neuroprotective activity against 6-OHDA-induced cell death in Wistar rat primary cerebellar granule neurons at 5 uM preincubated for 6 hrs followed by 6-OHDA addition and measured after 24 hrs by MTT assay; type: functional, cell-based
# Method in brief: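 Primary differentiated cerebellar granule neurons challenged with 6-OHDA with or without test compound; viability assessed; mean ± SE of at least 3 experiments in quadruplicate, one-way ANOVA with Bonferroni post hoc test.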
# SH-SY5Y [10] = assay: Induction of neurogenesis in human SH-SY5Y cells assessed as upregulation of GAP43 mRNA at 10 uM incubated for 24 hrs by RT-PCR analysis; type: functional, cell-based
# Method in brief: (§3)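 SH-SY5Y cells treated 24 h (10 μM, or 1 μM for one parent compound; retinoic acid positive control); GAP43, N-myc and MAP-2 mRNA measured by RT-PCR, expressed as fold of control.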
# SH-SY5Y [11] = assay: Induction of neurogenesis in human SH-SY5Y cells assessed as upregulation of N-myc mRNA at 10 uM incubated for 24 hrs by RT-PCR analysis; type: functional, cell-based; method in brief: as §3
# SH-SY5Y [12] = assay: Induction of neurogenesis in human SH-SY5Y cells assessed as upregulation of MAP-2 mRNA at 10 uM incubated for 24 hrs by RT-PCR analysis; type: functional, cell-based; method in brief: as §3
# SH-SY5Y [13] = assay: Induction of neurogenesis in human SH-SY5Y cells assessed as stimulation of neurite outgrowth at 10 uM incubated for 72 hrs by phase contrast microscopic analysis; type: functional, cell-based
# Method in brief: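 SH-SY5Y cells treated 72 h at 10 μM, retinoic acid (10 μM) as positive control; neurite-bearing cells scored from images taken at 20× magnification.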
# Microglia [14] = assay: Immunomodulatory activity in LPS treated Wistar rat primary microglial cells assessed as decrease in NOS2 expression level at 5 to 50 uM incubated for 24 hrs by western blot analysis; type: functional, cell-based
# Method in brief: (§4)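 Primary microglial cells treated 24 h with LPS in presence or absence of test compound; NOS2, MRC1 and TREM2 protein assessed by Western blot, normalized to GAPDH.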
# Microglia [15] = assay: Immunomodulatory activity in LPS treated Wistar rat primary microglial cells assessed as decrease in MRC1 expression level at 5 to 50 uM incubated for 24 hrs by western blot analysis; type: functional, cell-based; method in brief: as §4
# Microglia [16] = assay: Immunomodulatory activity in LPS treated Wistar rat primary microglial cells assessed as effect on TREM2 expression level at 5 to 50 uM incubated for 24 hrs by western blot analysis; type: functional, cell-based; method in brief: as §4
# [17] = Toxicity in zebra fish embryo at 25 uM dosed at 5 hpf and measured after 44 to 48 hpf by microscopic based assay; type: organism-based, Danio rerio; details: zebrafish, in vivo
# [18] = Toxicity in zebra fish embryo assessed as lethality at < 100 uM dosed at 5 hpf and measured after 44 to 48 hpf by microscopic based assay; type: organism-based, Danio rerio; details: zebrafish, in vivo
# Method in brief: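 Wild-type zebrafish embryos exposed to the compound at concentrations below 100 μM, including 25, 50 and 75 μM. Control embryos were kept in 2% DMSO vehicle. Embryos were scored for lethality, and their morphology, including tail and eye formation, was inspected by imaging.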
# [19] = Toxicity in zebra fish embryo assessed as stunted tail at 50 to 75 uM uM dosed at 5 hpf and measured after 44 to 48 hpf by microscopic based assay; type: organism-based, Danio rerio; details: zebrafish, in vivo
# [20] = Toxicity in zebra fish embryo assessed as crooked tail at 50 to 75 uM uM dosed at 5 hpf and measured after 44 to 48 hpf by microscopic based assay; type: organism-based, Danio rerio; details: zebrafish, in vivo
# [21] = Toxicity in zebra fish embryo assessed as malformation of eye at 75 uM uM dosed at 5 hpf and measured after 44 to 48 hpf by microscopic based assay; type: organism-based, Danio rerio; details: zebrafish, in vivo
# [22] = Toxicity in zebra fish embryo assessed as development perturbation at 75 uM dosed at 5 hpf and measured after 44 to 48 hpf by microscopic based assay; type: organism-based, Danio rerio; details: zebrafish, in vivo
# [23] = Aqueous solubility of the compound in PBS incubated for 24 hrs under continuous stirring condition by UV spectrometric assay; type: physicochemical
# [24] = target: T4, Histone deacetylase (Homo sapiens); assay: Inhibition of HDAC in human SH-SY5Y cells assessed as increase in acetylation of histone 3 at lysines 9/14 at 5 uM incubated for 30 hrs by Western blot analysis; type: cell-based; method in brief: as §1
# [25] = target: T1, Glycogen synthase kinase-3 beta; assay: Inhibition of human recombinant GSK3beta up to 50 uM using GSM as substrate incubated for 30 mins by luminescence based assay
# Target sequence in this assay (P49841 whole entry, looked up): as the sequence (P49841 whole entry) above
# SH-SY5Y [26] = assay: Cytotoxicity against human SH-SY5Y cells at 10 uM incubated for 24 hrs by MTS assay; type: cell-based; method in brief: as §2
# SH-SY5Y [27] = assay: Induction of neurogenesis in human SH-SY5Y cells assessed as upregulation of GAP43 mRNA at 1 uM incubated for 24 hrs by RT-PCR analysis; type: functional, cell-based; method in brief: as §3
# SH-SY5Y [28] = assay: Induction of neurogenesis in human SH-SY5Y cells assessed as upregulation of MAP-2 mRNA at 1 uM incubated for 24 hrs by RT-PCR analysis; type: functional, cell-based; method in brief: as §3
# SH-SY5Y [29] = assay: Induction of neurogenesis in human SH-SY5Y cells assessed as upregulation of N-myc mRNA at 1 uM incubated for 24 hrs by RT-PCR analysis; type: functional, cell-based; method in brief: as §3
# Chain of Histone deacetylase 1 (Q13547 whole entry): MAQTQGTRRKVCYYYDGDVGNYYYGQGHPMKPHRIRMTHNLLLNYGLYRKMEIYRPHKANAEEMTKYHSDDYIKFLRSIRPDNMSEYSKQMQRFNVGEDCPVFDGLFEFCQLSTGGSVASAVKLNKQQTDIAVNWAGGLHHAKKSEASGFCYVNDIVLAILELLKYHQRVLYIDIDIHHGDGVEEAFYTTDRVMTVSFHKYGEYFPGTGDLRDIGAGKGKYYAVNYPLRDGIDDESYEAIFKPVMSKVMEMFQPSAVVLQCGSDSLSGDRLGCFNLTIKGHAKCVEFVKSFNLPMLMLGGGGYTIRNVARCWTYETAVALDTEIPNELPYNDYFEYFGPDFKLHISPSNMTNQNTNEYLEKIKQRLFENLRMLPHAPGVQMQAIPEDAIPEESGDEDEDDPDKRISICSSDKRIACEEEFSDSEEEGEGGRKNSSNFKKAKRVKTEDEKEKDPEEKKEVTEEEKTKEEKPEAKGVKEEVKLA
smiles,measurement,setting,value
O=C(CCCCCNC(=S)Nc1ccc2c(c1)C(=O)NC2=O)NO,IC50,[1],2.69 µM
same,IC50,Histone deacetylase 1,12.8 µM
same,IC50,[2],3.19 µM
same,inhibition,[3],Dose-dependent effect
same,inhibition,[4],inactive
same,inhibition,[5],Active
same,Activity,SH-SY5Y [6],Non-Toxic
same,Activity,SH-SY5Y [7],Active
same,Activity,SH-SY5Y [8],Active
same,Activity,[9],Active
same,Activity,SH-SY5Y [10],Active
same,Activity,SH-SY5Y [11],Active
same,Activity,SH-SY5Y [12],Active
same,Activity,SH-SY5Y [13],Active
same,Activity,Microglia [14],Active
same,Activity,Microglia [15],Active
same,Activity,Microglia [16],inactive
same,Activity,[17],Non-Toxic
same,Activity,[18],Non-Toxic
same,Activity,[19],Toxic
same,Activity,[20],Toxic
same,Activity,[21],Toxic
same,Activity,[22],Toxic
same,solubility at 24 h,[23],153 µM
same,inhibition,[24],inactive
O=C(CCCCNC(=S)Nc1ccc2c(c1)C(=O)NC2=O)NO,IC50,[1],4.11 µM
same,IC50,Histone deacetylase 1,5.02 µM
same,IC50,[2],14.7 µM
O=C(CCCCCCC(=O)Nc1ccccc1)NO [VORINOSTAT],inhibition,[25],inactive
same,inhibition,[5],Active
same,Activity,SH-SY5Y [26],Toxic
same,Activity,SH-SY5Y [27],Active
same,Activity,SH-SY5Y [28],Active
same,Activity,SH-SY5Y [29],Active
same,Activity,Microglia [14],Active
same,Activity,Microglia [15],Active
same,Activity,Microglia [16],inactive
O=C(CCCNC(=S)Nc1ccc2c(c1)C(=O)NC2=O)NO,IC50,[1],9.85 µM
same,IC50,Histone deacetylase 1,2.24 µM
same,IC50,[2],12.6 µM
